Reference: PubChem BioAssay
Inconclusive results are not listed.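 How the source made its calls, unless noted: active means cell viability at or below a set limit in both duplicate runs, the limit being the all-compound median minus 4 SD (cut at about 23% in these data, passing the limit was not always enough); inconclusive means no clear call, values can overlap the other calls; inactive means the rest.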

What was measured:
[1] = S. cerevisiae growth inhibition in permissive medium (OD615), pilot counter-assay for S. cerevisiae lifespan shortening project, permissive growth control (AID 705;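 active means growth inhibition above 25% in both replicates, a cutoff set 3 SD above the mean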); conditions: OD615, 24 h, at 10 µM, hits give high values
In short: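 Material: engineered DeaD yeast; Compound: one dose 10 µM, DMSO 0.25% final; Detection: absorbance (optical density) at 615 nm; Buffer or medium: permissive raffinose/galactose medium; Timing: 24 h exposure, 30 °C.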

[2] = S. cerevisiae growth inhibition in restrictive medium, OD615, pilot screen, restrictive growth control, yeast lifespan reduction project (AID 706;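 active means growth inhibition above a set limit, 3 SD over mean compound inhibition, in both replicates, cut at about 43% in these data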;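 further: modified DeaD lifespan yeast strain shifted to restrictive glucose medium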); conditions: OD615, 48 h, at 10 µM, hits give high values
In short: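 Buffer or medium: restrictive glucose medium (CSMM-D); test system: modified S. cerevisiae; doses: single dose of 10 µM compound final, 0.25% DMSO; schedule: 48 h compound exposure at 30 °C; detection: absorbance (optical density) measured at 615 nm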

[3] = doxorubicin toxicity protection in MRP-1 cells – H69AR cells, CellTiter-Glo, duplicate, MRP-1 activator project, pilot screen (AID 807;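 active means viability increase at or above a cutoff of the median across tested compounds plus 3 SD, cut at about 8.5% in these data, passing the limit was not always enough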;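 further: compound pretreatment 18-22 h then 72 h combined with doxorubicin; 0% = doxorubicin alone and 100% = vehicle without doxorubicin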); conditions: H69AR viability with doxorubicin, CellTiter-Glo luminescence; at 10 µM; hits give high values
[4] = viability of HCT116 without oncogenic beta-catenin – human colon tumor cells, pilot screen (AID 823); conditions: HCT116 beta-catenin knockout viability, CellTiter-Glo, 60 h; at 10 µM; hits give low values;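 further: 0% = wells killed by 20 µM Hyamine and 100% = untreated DMSO cell wells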
[5] = viability of PTEN-null HCT116 cells – cell-based, HCT116 clonal line, CellTiter-Glo, pilot screen (AID 824;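 active means viability at or below 27.92% in each of two runs, the all-compound median minus 4 SD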;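 further: 0% = 20 µM Hyamine control and 100% = vehicle cell control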); conditions: HCT116 PTEN-deleted viability, 60 h, at 10 µM, hits give low values
[6] = RAM pathway blockade in budding yeast – dse1pr::URA3 reporter, 5-FOA selection, pilot screen (AID 869;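 active means inhibition over a set limit, the all-compound mean plus 3 SD, in both replicate runs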;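 further: 0% = DMSO wells with no growth and 100% = 10 µM 1-NA-PP1 with full growth; RAM network block rescues cells from 5-FOA so hits raise OD615 growth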); conditions: S. cerevisiae dse1pr::URA3 5-FOA growth, OD615, 2 d; at 10 µM; hits give high values; strain carries analog-sensitive mutant Cbk1 kinase
[7] = RAM signaling pathway blockade in yeast – S. cerevisiae, Pdr1DBD-CYC8 efflux-inhibited sensitized strain, primary screen (AID 1298;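 active means RAM network inhibition above 8.4% in each of two replicates, 3 SD over the compound average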;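 further: 0% = DMSO untreated cells without growth and 100% = 10 µM 1-NA-PP1 full growth; higher means more yeast growth rescued from 5-FOA killing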); conditions: S. cerevisiae cbk1-as DSE1-URA3 strain, 5-FOA growth OD615, 2 d; at 50 µM; hits give high values

Clc1ccc(C=NC23CN4CN(CN(C4)C2)C3)cc1
inactive: growth inhibition [1] 8.77% | growth inhibition [2] 6.34% | viability increase [3] -1.39% | viability [4] 102% | viability [5] 90.3% | inhibition [6] 1.11% | RAM network inhibition [7] 0.19%

O=C(Cn1nnc(-c2ccccc2F)n1)NCCc1ccccc1
inactive: growth inhibition [1] -13.3% | growth inhibition [2] -7.54% | viability increase [3] -0.89% | viability [4] 97.4% | viability [5] 94% | inhibition [6] 1.33% | RAM network inhibition [7] 0.36%

Cc1nc2sc(C(c3cccs3)N3CCN(c4ccccc4)CC3)c(O)n2n1 (stereo not drawn)
inactive: growth inhibition [1] 0.19% | growth inhibition [2] 5.34% | viability increase [3] -0.21% | viability [4] 96.5% | viability [5] 94.8% | inhibition [6] 1.19% | RAM network inhibition [7] 2.14%

CCC(CC)C(=O)NCc1ccccc1OC
inactive: growth inhibition [1] 4.68% | growth inhibition [2] -4.89% | viability increase [3] -0.51% | viability [4] 99.1% | viability [5] 101% | inhibition [6] 0.98% | RAM network inhibition [7] 2.02%

COc1cccc2cc3c(=O)n(-c4ccccc4)nc-3oc12
inactive: growth inhibition [1] -29.6% | growth inhibition [2] -20.8% | viability increase [3] -7.1% | viability [4] 97.2% | viability [5] 92.1% | inhibition [6] 2.73% | RAM network inhibition [7] 3.19%

CCCCCn1c(N(C)Cc2ccccc2)nc2c1c(=O)[nH]c(=O)n2C
inactive: growth inhibition [1] -4.46% | growth inhibition [2] -2.36% | viability increase [3] -0.81% | viability [4] 74% | viability [5] 69.3% | inhibition [6] 0.435% | RAM network inhibition [7] 1.07%

c1ccc2c(c1)nc(NCC1CCCO1)c1nnnn12 (stereo not drawn)
inactive: growth inhibition [1] -4.03% | growth inhibition [2] 4.6% | viability increase [3] -3.64% | viability [4] 101% | viability [5] 97.6% | inhibition [6] 1.34% | RAM network inhibition [7] 2.87%

Cc1oc(C(C)(C)C)cc1C(=O)Nc1ccc(C(=O)O)cc1
inactive: growth inhibition [1] 6.25% | growth inhibition [2] -11.5% | viability increase [3] 2.02% | viability [4] 103% | viability [5] 91% | inhibition [6] 0.6% | RAM network inhibition [7] -1.87%

CCOC(=O)c1sc(NC(=O)c2ccco2)nc1C
inactive: growth inhibition [1] -9.56% | growth inhibition [2] -2.94% | viability increase [3] -1.31% | viability [4] 94.5% | viability [5] 91.8% | inhibition [6] 1.66% | RAM network inhibition [7] 3.98%

CCc1ccc(-c2nc(CN3CCCC(C(=O)O)C3)c(C)o2)cc1 (stereo not drawn)
inactive: growth inhibition [1] 2.06% | growth inhibition [2] -4.83% | viability increase [3] 1.14% | viability [4] 97.6% | viability [5] 101% | inhibition [6] -0.145% | RAM network inhibition [7] 2.81%

COc1cc2c(cc1OC)C(C(=O)N1CCCC1)C(c1ccccc1F)N(C)C2=O (stereo not drawn)
inactive: growth inhibition [1] -23.3% | growth inhibition [2] -16.3% | viability increase [3] -1.68% | viability [4] 91.3% | viability [5] 97% | inhibition [6] 0.27% | RAM network inhibition [7] 3.55%

Cc1onc(-c2ccccc2Cl)c1C(=O)OCn1nnc2ccccc2c1=O
inactive: growth inhibition [1] -5.29% | growth inhibition [2] -2.08% | viability increase [3] -1.94% | viability [4] 84.4% | viability [5] 87.3% | inhibition [6] 2.41% | RAM network inhibition [7] 7.77%

COc1cc(C)c(N(C(C)=O)c2ccccc2)c(C)c1
inactive: growth inhibition [1] -10.7% | growth inhibition [2] -17.4% | viability increase [3] -0.85% | viability [4] 92.2% | viability [5] 87.3% | inhibition [6] 1.97% | RAM network inhibition [7] 5.22%

Cc1ccc2cc(CCNS(=O)(=O)c3ccc(F)cc3)c(=O)[nH]c2c1
inactive: growth inhibition [1] -11.5% | growth inhibition [2] -8.69% | viability increase [3] -1.91% | viability [4] 93% | viability [5] 80.5% | inhibition [6] 1.72% | RAM network inhibition [7] 1.31%

COCc1cc(C)nc2sc(C(=O)Nc3nccs3)c(N)c12
inactive: growth inhibition [1] -7.22% | growth inhibition [2] 11.6% | viability increase [3] -5.32% | viability [4] 109% | viability [5] 97.5% | inhibition [6] 0.145% | RAM network inhibition [7] 2.07%

COC(=O)C1CCN(C(=O)c2ccc(Cl)c(S(=O)(=O)NCc3cccnc3)c2)CC1
inactive: growth inhibition [1] -4.88% | growth inhibition [2] -18.5% | viability increase [3] 0.87% | viability [4] 101% | viability [5] 102% | inhibition [6] 1.32% | RAM network inhibition [7] 2.3%

COc1cccc(C2CC(c3ccc(Cl)cc3)Nc3nc(N)nn32)c1 (stereo not drawn)
inactive: growth inhibition [1] 4.02% | growth inhibition [2] 11.4% | viability increase [3] 3.49% | viability [4] 91.4% | viability [5] 83% | inhibition [6] 1.92% | RAM network inhibition [7] 6.11%

COC(=O)CSC1=C(C#N)C(c2cccc(OC)c2)CC(=O)N1 (stereo not drawn)
inactive: growth inhibition [1] -12.2% | growth inhibition [2] -5.83% | viability increase [3] -3.93% | viability [4] 89.1% | viability [5] 90.3% | inhibition [6] 0.41% | RAM network inhibition [7] -1.62%

CCCNC(=O)CS(=O)Cc1nc(-c2ccccc2C)oc1C (stereo not drawn)
inactive: growth inhibition [1] -14.3% | growth inhibition [2] -5.72% | viability increase [3] 0.85% | viability [4] 94.2% | viability [5] 96.9% | inhibition [6] -0.325% | RAM network inhibition [7] 6.48%

O=C(CCn1c(=O)oc2ccccc21)N1CCN(c2ccc(F)cc2)CC1
inactive: growth inhibition [1] 2.05% | growth inhibition [2] -4.67% | viability increase [3] -0.8% | viability [4] 107% | viability [5] 102% | inhibition [6] 1.09% | RAM network inhibition [7] 3.71%

O=C(NCC1OCCc2ccccc21)c1ccco1 (stereo not drawn)
inactive: growth inhibition [1] -13.7% | growth inhibition [2] -8.18% | viability increase [3] -3.72% | viability [4] 94.5% | viability [5] 96.5% | inhibition [6] 1.16% | RAM network inhibition [7] 6.11%

Cc1ccc(C(=O)N(Cc2nc(-c3ccc(C)cc3)no2)C(C)C)cc1
inactive: growth inhibition [1] -14.3% | growth inhibition [2] -18.5% | viability increase [3] 0.77% | viability [4] 100% | viability [5] 94.5% | inhibition [6] 1.33% | RAM network inhibition [7] 5.26%

CC(=O)NCCOc1c(C)cc(S(N)(=O)=O)cc1C
inactive: growth inhibition [1] 0.295% | growth inhibition [2] -6.93% | viability increase [3] -1.25% | viability [4] 92.4% | viability [5] 90.1% | inhibition [6] 0.43% | RAM network inhibition [7] 1.68%

COc1ccc(CN2CCCCC2c2cccnc2)c(OC)c1C (stereo not drawn)
inactive: growth inhibition [1] -1.37% | growth inhibition [2] 0.92% | viability increase [3] -2.86% | viability [4] 92.1% | viability [5] 99% | inhibition [6] 1.25% | RAM network inhibition [7] 1.37%
